Only some compounds are listed: those with a hit (about 12% of all), similar ones and a draw of the others.
Diaphorase act = diaphorase activation or chemical reduction counter-screen | Diaphorase/resazurin coupled assay, resorufin fluorescence, 16 min; hits give high values; 1 = vehicle wells, 0 = NADH-free wells | activation factor at 20 µM | 0.005% of 190,000 active | AID 1229;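 active = diaphorase activity raised at least twofold by the compound at 20 µM; inactive = activation factor below 2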
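Assay system: bacterial diaphorase enzyme (C. kluyveri) / Input: enzyme 0.07 U/mL final / Medium: 50 mM HEPES pH 7.4 with 4.542 mM MgCl2, 0.005% Tween 20 / Doses: single compound dose of 20 µM, 1% DMSO final / Incubation: 16 min enzyme reaction, ambient temperature / Signal: fluorescence, excitation 544 nm and emission 590 nm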
Cl transport mod = modulates chloride dependent transport by human KCC2; 2.2% of 190,000 active; AID 1456; KCC2 cells, thallium flux FluoZin-2 fluorescence; Q9H2X9; B-score of Tl+ flux slope (higher = more flux/activation; lower = inhibition) at 10 µM;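 active = thallium flux slope and its plate-corrected score both differing from the plate sample mean at a set confidence after two filtering rounds, in either direction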;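 note: slope of fluorescence scaled to starting intensity during 10 to 20 s after thallium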
L major viab = reduces viability of Leishmania major promastigotes | resazurin fluorescence viability | inhibition, % at 10 µM | 9% of 200,000 active; in the data active = inhibition above about 50%;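 note: promastigotes grown with compound for 44 hours at 28 °C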
Diaph inh CS = diaphorase inhibition or chemical oxidation counter-screen; diaphorase resazurin-to-resorufin fluorescence, NADH, 16 min; bacterial (C. kluyveri) enzyme, not human; inhibition, % at 20 µM; 0.69% of 190,000 active;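 active = primary screen inhibition at 20 µM above a set limit, cut at about 50% in these data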
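Detection: fluorescence of resorufin formed from resazurin, Ex 544/Em 590 nm; test system: Clostridium kluyveri diaphorase enzyme; amount: 0.14 U/mL diaphorase, enzyme working solution; times: 16-min room-temperature incubation before reading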
WT yeast gro inh = growth inhibition of WT yeast, mitochondrial fusion screen; mitochondrial fusion phenotypic screen, WT strain; inhibition, % at 10 µM; 2.1% of 190,000 active; AID 1362; in the data active = inhibition above about 58%; tested in S. cerevisiae
ROMK primary = modulates human ROMK potassium channel activity | Tet-inducible ROMK, thallium flux fluorescence; actives lie on both sides | B-score at 10 µM | AID 1918 | 2% of 130,000 active | P48048;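 active = signal ratio slope over the read window, or its plate-corrected B-score, at least 3 SD from the plate mean, either direction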;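 note: B-score of the F/F0 ratio slope over 7 to 12 s after thallium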
Target sequence (P48048 whole entry, looked up): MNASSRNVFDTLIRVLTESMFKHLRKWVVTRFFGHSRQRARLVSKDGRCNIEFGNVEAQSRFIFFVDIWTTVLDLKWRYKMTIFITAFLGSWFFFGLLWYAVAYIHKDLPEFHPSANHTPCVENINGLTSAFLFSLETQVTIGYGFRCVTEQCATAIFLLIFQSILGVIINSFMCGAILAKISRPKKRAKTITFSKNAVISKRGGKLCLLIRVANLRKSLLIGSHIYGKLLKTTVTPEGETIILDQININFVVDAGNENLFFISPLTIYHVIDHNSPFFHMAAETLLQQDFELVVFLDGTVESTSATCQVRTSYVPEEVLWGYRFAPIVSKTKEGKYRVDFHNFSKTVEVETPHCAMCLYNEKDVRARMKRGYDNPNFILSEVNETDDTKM
Large screens that a line does not name were inactive.

Cc1c(Cl)cccc1NC(=S)N1CCN(Cc2ccc3c(c2)OCO3)CC1	L major viab 74.0 (no result: ROMK primary)
CN(C(=O)c1ccc(COc2ccccc2Br)o1)c1ccccc1	WT yeast gro inh 67
Cc1ccccc1NC(=S)N(C)Cc1cn(C)c2ccccc12	L major viab 63
Cc1ccc(S(=O)(=O)Nc2ccc(C(=O)Nc3cc(C)on3)cc2)cc1	none (no result: ROMK primary)
Cc1ccc(C2CC(c3cccs3)=NN2C(=O)c2ccc(Br)o2)cc1 (stereo not given)	WT yeast gro inh 64 (no result: Cl transport mod)
CCOCCCNC(=O)/C(C#N)=C/c1ccc(-c2ccc(S(=O)(=O)N3CCOCC3)cc2)o1	none (no result: ROMK primary)
COc1ccc(OC)c(NC(=O)CCCN2C(=S)NC(C)(C)CC2C)c1 (stereo not given)	L major viab 70
CC(OC(=O)c1ccccc1NS(=O)(=O)c1cccc(N)c1)C(=O)N(C)Cc1ccccc1 (stereo not given)	L major viab 81.5
O=C1CC(C(=O)Nc2cccc(F)c2)n2ncnc2N1 (stereo not given)	none
Cc1c(C(=O)Nc2cccc(Cl)c2)oc2ccc(S(=O)(=O)N3CCC4(CC3)OCCO4)cc12	L major viab 52
Cc1ccccc1-c1nc(CN2CCC(C(=O)NCCCN3CCCC3)CC2)c(C)o1	none (no result: Cl transport mod, ROMK primary)
O=C(Nc1nc(-c2ccccc2)cs1)C1COc2ccccc2O1 (stereo not given)	none
CCCCC(=O)Nc1cccc(NC(=O)c2ccccc2Br)c1	none (no result: Cl transport mod, ROMK primary)
Cc1cc(C)c2nc(N3CCC(C(=O)N4CCN(C(=O)c5ccco5)CC4)CC3)sc2c1	none (no result: ROMK primary)
COc1ccc(/C=N/n2c(N)nc(-c3ccccc3)c2-c2ccccc2)cc1	L major viab 57 (no result: ROMK primary)
COc1cc2c(C(=O)N3CCN(C)CC3)c(C)n(-c3ccccc3)c2cc1Br	none (no result: ROMK primary)
CC(C)NC(=S)NCc1cccnc1	none (no result: ROMK primary)
Cn1cccc1/C=N/n1c(-c2ccc(Cl)cc2Cl)n[nH]c1=S	Diaph inh CS 72, WT yeast gro inh 71 (no result: Cl transport mod, ROMK primary)
CCc1cc(OCCOCCN(C)C)ccc1Cl	L major viab 98
CN(C)C(=O)CSc1nnc(CCNC(=O)OC(C)(C)C)o1	none
COc1ccc(-c2csc(Nc3ccc(C)cn3)n2)cc1	WT yeast gro inh 58
COc1ccc2nc(SCC(=O)N3CCCCC3)c(C#N)cc2c1	L major viab 58 (no result: ROMK primary)
Cn1c(=O)[nH]c(=O)c2c1nc(SCCN1CCCCC1)n2Cc1ccccc1	L major viab 99 (no result: ROMK primary)
Cc1c(-c2cccc(NC(=O)c3ccco3)c2)nc2ncccn12	L major viab 100.0
CC1CCN(C(=O)CCc2ccc(Oc3cc([N+](=O)[O-])cc([N+](=O)[O-])c3)cc2)CC1	L major viab 99, WT yeast gro inh 65
Cc1ccc(S(=O)(=O)N(C)C)cc1NC(=S)N1CCN(Cc2ccc3c(c2)OCO3)CC1	L major viab 84.3
COC(=O)N/N=C(\CCC(=O)O)c1cccs1	none (no result: Diaphorase act, L major viab, Diaph inh CS, WT yeast gro inh, ROMK primary)
CC1=C(C(=O)Nc2ccc(Br)cc2)C(c2ccco2)NC(=O)N1 (stereo not given)	none
CC(C)CCNC(=O)CNC(=S)N(Cc1ccccc1)Cc1cccnc1	none
CCOC(=O)C/C(N)=N/NC(=O)c1ccc(Cl)cc1Cl	none
CCCC(=O)C1=C(O)C(c2cccc(Oc3ccccc3)c2)CCC1=O (stereo not given)	WT yeast gro inh 67
Cc1ccc(S(=O)(=O)N(CC(=O)Nc2ccccc2-c2ccccc2)c2ccc(C)cc2C)cc1	none
O=[N+]([O-])c1cc(S(=O)(=O)N2CCCC2)ccc1N/N=C/c1cccnc1	L major viab 60 (no result: ROMK primary)
O=C(C1CCCN(S(=O)(=O)c2cccc3nsnc23)C1)N1CCCCCC1 (stereo not given)	none
CN1C(=O)/C(=C/c2cc(N=Nc3ccccc3)ccc2O)SC1=S	WT yeast gro inh 96.1 (no result: Cl transport mod, ROMK primary)
COCCn1c(SCc2ccc(C(=O)OC)o2)nc2cc(Cl)ccc2c1=O	none (no result: ROMK primary)
Cc1ccc2c(c1)C(c1ccncc1)=NNC(c1ccc(C(C)C)cc1)=N2	none (no result: Cl transport mod)
Cc1cccc(Oc2cc(NC(=O)Cn3cnc([N+](=O)[O-])n3)cc([N+](=O)[O-])c2)c1	L major viab 100
O=C1Nc2ccc(Br)cc2/C1=C/C(=O)c1ccc2c(c1)OCO2	none (no result: Diaphorase act, L major viab, Diaph inh CS, WT yeast gro inh)
Nc1ccc2nc3c(=O)n(CCc4ccccc4)c(=O)[nH]c3nc2c1	none (no result: Diaphorase act, L major viab, Diaph inh CS, WT yeast gro inh, ROMK primary)
Cc1cc(C)c(S(=O)(=O)N2CCCCC2)c(C)c1-n1ncnn1	none
Cc1ccccc1CS(=O)(=O)c1nnc([C@H](CC(C)C)NC(=O)OC(C)(C)C)o1	WT yeast gro inh 75 (no result: ROMK primary)
CCN(CC)C(=O)CN(c1cc2c(cc1OC)oc1ccccc12)S(=O)(=O)c1ccccc1	ROMK primary -4.6
O=c1cc(N2CCN(Cc3ccccc3)CC2)[nH]c(=O)n1-c1ccc(Br)cc1	none (no result: Cl transport mod, ROMK primary)
COc1cc(NC(=O)[C@@H](NC(=O)c2ccco2)C(C)C)c(OC)cc1NC(=O)c1ccccc1	none
Cc1cccc(N(CC(=O)Nc2ccccc2-c2ccccc2)S(=O)(=O)c2ccccc2)c1C	L major viab 50
O=C(Cn1cnc2c(nnn2Cc2ccccc2F)c1=O)N1CCN(c2ccccc2)CC1	none (no result: Cl transport mod)
CCN(CC)c1cc(C)c(C#N)c2nc3ccccc3n12	none (no result: Diaphorase act, L major viab, Diaph inh CS, WT yeast gro inh, ROMK primary)
O=C(Nc1ccc(F)cc1)c1ccccc1Oc1ccc(C(F)(F)F)cc1[N+](=O)[O-]	L major viab 97, WT yeast gro inh 66
Cc1ccc(C(=O)OCC(=O)Nc2c(Cl)cc(S(N)(=O)=O)cc2Cl)o1	none (no result: Diaphorase act, L major viab, Diaph inh CS, WT yeast gro inh, ROMK primary)
CCN(CC)S(=O)(=O)c1ccc(OC)c(NC(=S)Nc2cccc(C)c2)c1	L major viab 98
COc1ccc(Oc2ccc(/C=C/C(=O)c3cccc(OC)c3)cc2[N+](=O)[O-])cc1	L major viab 100
Cc1ccc(C2=NC(=O)/C(=C/c3cc(O)c(O)c(Br)c3)S2)cc1	Diaph inh CS 81
Nc1nc(COc2ccccc2C=O)nc(Nc2ccccc2)n1	none (no result: Diaphorase act, L major viab, Diaph inh CS, WT yeast gro inh)
CC1N(C)c2cc(NC(=O)c3ccco3)c(P(=O)(Nc3ccc([N+](=O)[O-])cc3)N3CCOCC3)cc2C1(C)C (stereo not given)	L major viab 55
COc1cc(C)ccc1OCCOc1cc(C)ccc1Cl	none (no result: ROMK primary)
O=C(NCc1ccccc1)c1ccc(C2SCC(=O)N2Cc2ccccc2)cc1 (stereo not given)	L major viab 97 (no result: ROMK primary)
COC(=O)c1cc(C(=O)c2cc(Br)ccc2O)coc1=N	none
O=C(Nc1ccc(Cl)cc1)N(Cc1nc2ccccc2c(=O)[nH]1)Cc1cccs1	L major viab 84.7
CCCCCC(=O)Nc1nc(C)c(-c2csc(Nc3cc(OC)ccc3OC)n2)s1	L major viab 51 (no result: ROMK primary)
O=[N+]([O-])c1ccc(NC(=S)NCCc2ccccc2)cc1	L major viab 74, WT yeast gro inh 81
Nc1ccc(S(=O)(=O)NNC(=O)C(=O)NNc2ccccc2)cc1	L major viab 87 (no result: ROMK primary)
c1ccc(COc2ccccc2CNC23CC4CC(CC(C4)C2)C3)cc1	L major viab 71.0
Cc1ccc(NC(=S)NCCc2ccc(F)cc2)c(C)c1	none (no result: ROMK primary)
C#CC[N+]1(CC#Cc2ccccc2)CCCCC1	none (no result: ROMK primary)
